# Test results from ChEMBL document CHEMBL5303300, “EUbOPEN Chemogenomics Library - Multiplex” (2023).
# Several values for one entry are separate records, joined by “and”; a condition that tells them apart may be missing. Identical values can stand only once.
# What was measured:
# Format in all cases: toxicity, cell-based
# U2OS = assay: Multiplex assay against U2OS; settings: human, number of replicates 2
# Method in brief: (§1)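 Live cells were stained at seeding with Hoechst33342, BioTracker Green Microtubule Cytoskeleton Dye, MitoTracker Red and Annexin V Alexa Fluor 680, then imaged on a CQ1 microscope at 37°C and 5% CO2 after compound addition. CellPathfinder machine-learning gating split cells into Hoechst high-intensity objects or normal cells. Normal cells were split into healthy, pyknosed or fragmented nuclei, and pyknosed cells into mitotic or apoptotic. Tubulin, mitochondrial-mass and membrane-permeability phenotypes are per cents of healthy-nucleus cells.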
# HEK-293T = assay: Multiplex assay against HEK293T; settings: human, number of replicates 2; method in brief: as §1
# Fibroblast = assay: Multiplex assay against human fibroblast; settings: number of replicates 2; method in brief: as §1
# [1] = 12 h, 1 µM, compound concentration 1 uM
# [2] = 12 h, 10 µM, compound concentration 10 uM
# [3] = 24 h, 1 µM, compound concentration 1 uM
# [4] = 24 h, 10 µM, compound concentration 10 uM
# [5] = 48 h, 1 µM, compound concentration 1 uM
# [6] = 48 h, 10 µM, compound concentration 10 uM
smiles,measurement,setting,value
O=S(=O)(c1ccccc1)N(CC(F)(F)F)c1ccc(C(O)(C(F)(F)F)C(F)(F)F)cc1 [T091317],Population Apoptotic (%),U2OS; [1],75% and 39%
same,Population Healthy Nuclei (%),U2OS; [1],62% and 82%
same,Population Hoechst High Intensity Objects (%),U2OS; [1],2% and 0%
same,Population Mitochondria Different-Phenotype (%),U2OS; [1],0% and 1%
same,Population Mitotic Cells (%),U2OS; [1],25% and 60%
same,Population Normal (%),U2OS; [1],97% and 100%
same,Population Pyknosed Nuclei (%),U2OS; [1],10% and 12%
same,Population Tubulin-Different-Phenotype (%),U2OS; [1],52% and 81%
same,Population Apoptotic (%),U2OS; [2],66% and 45%
same,Population Healthy Nuclei (%),U2OS; [2],56% and 80%
same,Population Hoechst High Intensity Objects (%),U2OS; [2],0%
same,Population Membrane Permeable-Phenotype (%),U2OS; [2],4% and 5%
same,Population Mitochondria Different-Phenotype (%),U2OS; [2],0% and 2%
same,Population Mitotic Cells (%),U2OS; [2],33% and 54%
same,Population Normal (%),U2OS; [2],100%
same,Population Pyknosed Nuclei (%),U2OS; [2],7% and 13%
same,Population Tubulin-Different-Phenotype (%),U2OS; [2],40% and 41%
same,Population Apoptotic (%),U2OS; [3],100% and 56%
same,Population Healthy Nuclei (%),U2OS; [3],58% and 88%
same,Population Hoechst High Intensity Objects (%),U2OS; [3],3% and 0%
same,Population Mitochondria Different-Phenotype (%),U2OS; [3],8% and 0%
same,Population Normal (%),U2OS; [3],96% and 100%
same,Population Pyknosed Nuclei (%),U2OS; [3],4% and 7%
same,Population Tubulin-Different-Phenotype (%),U2OS; [3],59% and 82%
same,Population Apoptotic (%),U2OS; [4],57% and 52%
same,Population Healthy Nuclei (%),U2OS; [4],65% and 78%
same,Population Hoechst High Intensity Objects (%),U2OS; [4],0%
same,Population Membrane Permeable-Phenotype (%),U2OS; [4],3% and 4%
same,Population Mitochondria Different-Phenotype (%),U2OS; [4],0% and 5%
same,Population Mitotic Cells (%),U2OS; [4],42% and 47%
same,Population Normal (%),U2OS; [4],100%
same,Population Pyknosed Nuclei (%),U2OS; [4],14% and 16%
same,Population Tubulin-Different-Phenotype (%),U2OS; [4],40% and 47%
same,Population Apoptotic (%),U2OS; [5],33% and 36%
same,Population Healthy Nuclei (%),U2OS; [5],65% and 90%
same,Population Hoechst High Intensity Objects (%),U2OS; [5],3% and 0%
same,Population Membrane Permeable-Phenotype (%),U2OS; [5],10% and 1%
same,Population Mitochondria Different-Phenotype (%),U2OS; [5],10% and 0%
same,Population Mitotic Cells (%),U2OS; [5],66% and 63%
same,Population Normal (%),U2OS; [5],96% and 100%
same,Population Pyknosed Nuclei (%),U2OS; [5],9% and 6%
same,Population Tubulin-Different-Phenotype (%),U2OS; [5],72% and 84%
same,Population Apoptotic (%),U2OS; [6],79% and 66%
same,Population Fragmented Nuclei (%),U2OS; [6],5% and 15%
same,Population Healthy Nuclei (%),U2OS; [6],81% and 70%
same,Population Hoechst High Intensity Objects (%),U2OS; [6],0%
same,Population Membrane Permeable-Phenotype (%),U2OS; [6],4% and 2%
same,Population Mitochondria Different-Phenotype (%),U2OS; [6],3% and 2%
same,Population Mitotic Cells (%),U2OS; [6],20% and 33%
same,Population Normal (%),U2OS; [6],100%
same,Population Pyknosed Nuclei (%),U2OS; [6],13%
same,Population Tubulin-Different-Phenotype (%),U2OS; [6],58% and 34%
same,Population Apoptotic (%),HEK-293T; [1],40% and 48%
same,Population Fragmented Nuclei (%),HEK-293T; [1],4% and 3%
same,Population Healthy Nuclei (%),HEK-293T; [1],83% and 82%
same,Population Hoechst High Intensity Objects (%),HEK-293T; [1],7% and 5%
same,Population Membrane Permeable-Phenotype (%),HEK-293T; [1],3% and 4%
same,Population Mitochondria Different-Phenotype (%),HEK-293T; [1],15% and 22%
same,Population Mitotic Cells (%),HEK-293T; [1],59% and 51%
same,Population Normal (%),HEK-293T; [1],92% and 94%
same,Population Pyknosed Nuclei (%),HEK-293T; [1],11% and 14%
same,Population Tubulin-Different-Phenotype (%),HEK-293T; [1],56%
same,Total Cell Count,HEK-293T; [1],740 and 522
same,Population Apoptotic (%),HEK-293T; [2],57% and 54%
same,Population Fragmented Nuclei (%),HEK-293T; [2],3% and 5%
same,Population Healthy Nuclei (%),HEK-293T; [2],83% and 81%
same,Population Hoechst High Intensity Objects (%),HEK-293T; [2],10% and 15%
same,Population Membrane Permeable-Phenotype (%),HEK-293T; [2],4% and 3%
same,Population Mitochondria Different-Phenotype (%),HEK-293T; [2],49% and 42%
same,Population Mitotic Cells (%),HEK-293T; [2],42% and 45%
same,Population Normal (%),HEK-293T; [2],89% and 84%
same,Population Pyknosed Nuclei (%),HEK-293T; [2],12%
same,Population Tubulin-Different-Phenotype (%),HEK-293T; [2],86% and 81%
same,Total Cell Count,HEK-293T; [2],426 and 429
same,Population Apoptotic (%),HEK-293T; [3],39% and 56%
same,Population Fragmented Nuclei (%),HEK-293T; [3],8% and 4%
same,Population Healthy Nuclei (%),HEK-293T; [3],83% and 85%
same,Population Hoechst High Intensity Objects (%),HEK-293T; [3],8% and 7%
same,Population Membrane Permeable-Phenotype (%),HEK-293T; [3],4%
same,Population Mitochondria Different-Phenotype (%),HEK-293T; [3],5% and 8%
same,Population Mitotic Cells (%),HEK-293T; [3],60% and 43%
same,Population Normal (%),HEK-293T; [3],91% and 92%
same,Population Pyknosed Nuclei (%),HEK-293T; [3],8% and 10%
same,Population Tubulin-Different-Phenotype (%),HEK-293T; [3],36% and 38%
same,Total Cell Count,HEK-293T; [3],1214 and 697
same,Population Apoptotic (%),HEK-293T; [4],44% and 68%
same,Population Fragmented Nuclei (%),HEK-293T; [4],2% and 7%
same,Population Healthy Nuclei (%),HEK-293T; [4],84% and 79%
same,Population Hoechst High Intensity Objects (%),HEK-293T; [4],9% and 18%
same,Population Membrane Permeable-Phenotype (%),HEK-293T; [4],4% and 3%
same,Population Mitochondria Different-Phenotype (%),HEK-293T; [4],53% and 59%
same,Population Mitotic Cells (%),HEK-293T; [4],55% and 31%
same,Population Normal (%),HEK-293T; [4],90% and 81%
same,Population Pyknosed Nuclei (%),HEK-293T; [4],12% and 13%
same,Population Tubulin-Different-Phenotype (%),HEK-293T; [4],87% and 86%
same,Total Cell Count,HEK-293T; [4],385 and 376
same,Population Fragmented Nuclei (%),HEK-293T; [5],15% and 8%
same,Population Healthy Nuclei (%),HEK-293T; [5],80% and 87%
same,Population Hoechst High Intensity Objects (%),HEK-293T; [5],10% and 9%
same,Population Membrane Permeable-Phenotype (%),HEK-293T; [5],6% and 3%
same,Population Mitochondria Different-Phenotype (%),HEK-293T; [5],0% and 2%
same,Population Mitotic Cells (%),HEK-293T; [5],90% and 68%
same,Population Normal (%),HEK-293T; [5],89% and 90%
same,Population Pyknosed Nuclei (%),HEK-293T; [5],3%
same,Population Tubulin-Different-Phenotype (%),HEK-293T; [5],19% and 22%
same,Total Cell Count,HEK-293T; [5],2956 and 1428
same,Population Apoptotic (%),HEK-293T; [6],67% and 74%
same,Population Fragmented Nuclei (%),HEK-293T; [6],7% and 14%
same,Population Healthy Nuclei (%),HEK-293T; [6],78% and 66%
same,Population Hoechst High Intensity Objects (%),HEK-293T; [6],14% and 24%
same,Population Membrane Permeable-Phenotype (%),HEK-293T; [6],4%
same,Population Mitochondria Different-Phenotype (%),HEK-293T; [6],66% and 58%
same,Population Mitotic Cells (%),HEK-293T; [6],32% and 25%
same,Population Normal (%),HEK-293T; [6],85% and 75%
same,Population Pyknosed Nuclei (%),HEK-293T; [6],14% and 19%
same,Population Tubulin-Different-Phenotype (%),HEK-293T; [6],94% and 82%
same,Total Cell Count,HEK-293T; [6],296 and 264
same,Population Apoptotic (%),Fibroblast; [1],45% and 27%
same,Population Fragmented Nuclei (%),Fibroblast; [1],13% and 11%
same,Population Healthy Nuclei (%),Fibroblast; [1],60% and 68%
same,Population Hoechst High Intensity Objects (%),Fibroblast; [1],0%
same,Population Membrane Permeable-Phenotype (%),Fibroblast; [1],8% and 10%
same,Population Mitochondria Different-Phenotype (%),Fibroblast; [1],1%
same,Population Mitotic Cells (%),Fibroblast; [1],54% and 72%
same,Population Normal (%),Fibroblast; [1],100%
same,Population Pyknosed Nuclei (%),Fibroblast; [1],25% and 20%
same,Population Tubulin-Different-Phenotype (%),Fibroblast; [1],28% and 21%
same,Total Cell Count,Fibroblast; [1],135 and 214
same,Population Apoptotic (%),Fibroblast; [2],33% and 30%
same,Population Fragmented Nuclei (%),Fibroblast; [2],14% and 12%
same,Population Healthy Nuclei (%),Fibroblast; [2],58% and 67%
same,Population Hoechst High Intensity Objects (%),Fibroblast; [2],0%
same,Population Membrane Permeable-Phenotype (%),Fibroblast; [2],6% and 8%
same,Population Mitochondria Different-Phenotype (%),Fibroblast; [2],1% and 4%
same,Population Mitotic Cells (%),Fibroblast; [2],66% and 69%
same,Population Normal (%),Fibroblast; [2],99% and 100%
same,Population Pyknosed Nuclei (%),Fibroblast; [2],28% and 19%
same,Population Tubulin-Different-Phenotype (%),Fibroblast; [2],40% and 34%
same,Total Cell Count,Fibroblast; [2],151 and 132
same,Population Apoptotic (%),Fibroblast; [3],50% and 52%
same,Population Fragmented Nuclei (%),Fibroblast; [3],15% and 10%
same,Population Healthy Nuclei (%),Fibroblast; [3],54% and 57%
same,Population Hoechst High Intensity Objects (%),Fibroblast; [3],0%
same,Population Membrane Permeable-Phenotype (%),Fibroblast; [3],7% and 15%
same,Population Mitochondria Different-Phenotype (%),Fibroblast; [3],5% and 0%
same,Population Mitotic Cells (%),Fibroblast; [3],50% and 47%
same,Population Normal (%),Fibroblast; [3],100%
same,Population Pyknosed Nuclei (%),Fibroblast; [3],29% and 31%
same,Population Tubulin-Different-Phenotype (%),Fibroblast; [3],28% and 24%
same,Total Cell Count,Fibroblast; [3],128 and 204
same,Population Apoptotic (%),Fibroblast; [4],63% and 37%
same,Population Fragmented Nuclei (%),Fibroblast; [4],16% and 18%
same,Population Healthy Nuclei (%),Fibroblast; [4],47% and 57%
same,Population Hoechst High Intensity Objects (%),Fibroblast; [4],0%
same,Population Membrane Permeable-Phenotype (%),Fibroblast; [4],8% and 17%
same,Population Mitochondria Different-Phenotype (%),Fibroblast; [4],7% and 4%
same,Population Mitotic Cells (%),Fibroblast; [4],36% and 62%
same,Population Normal (%),Fibroblast; [4],100% and 99%
same,Population Pyknosed Nuclei (%),Fibroblast; [4],35% and 24%
same,Population Tubulin-Different-Phenotype (%),Fibroblast; [4],65% and 56%
same,Total Cell Count,Fibroblast; [4],145 and 143
same,Population Apoptotic (%),Fibroblast; [5],75% and 69%
same,Population Fragmented Nuclei (%),Fibroblast; [5],10% and 13%
same,Population Healthy Nuclei (%),Fibroblast; [5],60% and 54%
same,Population Hoechst High Intensity Objects (%),Fibroblast; [5],0%
same,Population Membrane Permeable-Phenotype (%),Fibroblast; [5],15% and 14%
same,Population Mitochondria Different-Phenotype (%),Fibroblast; [5],0% and 2%
same,Population Mitotic Cells (%),Fibroblast; [5],24% and 30%
same,Population Normal (%),Fibroblast; [5],100% and 99%
same,Population Pyknosed Nuclei (%),Fibroblast; [5],28% and 31%
same,Population Tubulin-Different-Phenotype (%),Fibroblast; [5],32% and 24%
same,Total Cell Count,Fibroblast; [5],128 and 175
same,Population Apoptotic (%),Fibroblast; [6],71% and 78%
same,Population Fragmented Nuclei (%),Fibroblast; [6],25% and 16%
same,Population Healthy Nuclei (%),Fibroblast; [6],46% and 54%
same,Population Hoechst High Intensity Objects (%),Fibroblast; [6],1% and 0%
same,Population Membrane Permeable-Phenotype (%),Fibroblast; [6],16% and 26%
same,Population Mitochondria Different-Phenotype (%),Fibroblast; [6],4%
same,Population Mitotic Cells (%),Fibroblast; [6],28% and 21%
same,Population Normal (%),Fibroblast; [6],98% and 99%
same,Population Pyknosed Nuclei (%),Fibroblast; [6],27% and 28%
same,Population Tubulin-Different-Phenotype (%),Fibroblast; [6],69% and 80%
same,Total Cell Count,Fibroblast; [6],143 and 134
